Assay results from ChEMBL document CHEMBL4304798, “Iterative Optimization of the Cyclic Peptide SFTI-1 Yields Potent Inhibitors of Neutrophil Proteinase 3” (ACS Med Chem Lett, 2019).
Calls of active or inactive are those of the source. The calls are words filed in the database; no cut-off is given here. Positions of bridges follow the written chain, without caps; N, C: chain ends. Non-standard residues stand in square brackets, D forms with d. Residues, ends and D or L forms follow the SMILES beside them. ξ: configuration not given here. *: point of attachment. ClZ = O=C(OCc1ccccc1Cl)*; ξAbu = CCC(N)C(=O)O

Key:
[1] = biological target: T1, Myeloblastin (Homo sapiens) (UniProt P24158); test: Competitive inhibition of purified human proteinase 3 at 160 nM using MeOSuc-AAPV-MCA as substrate by fluorescence based assay
T1 sequence (whole entry): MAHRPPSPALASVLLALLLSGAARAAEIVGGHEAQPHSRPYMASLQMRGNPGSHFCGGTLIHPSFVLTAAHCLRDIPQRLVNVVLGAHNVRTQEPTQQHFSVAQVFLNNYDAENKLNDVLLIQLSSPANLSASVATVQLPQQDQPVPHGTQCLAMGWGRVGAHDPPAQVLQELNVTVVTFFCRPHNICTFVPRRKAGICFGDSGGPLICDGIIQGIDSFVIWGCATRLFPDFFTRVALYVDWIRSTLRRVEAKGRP
How it was run: (§1)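 Competitive inhibition screen against PR3, with each peptide variant tested at two fixed inhibitor concentrations.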

Neutrophil elastase = biological target: T2, Neutrophil elastase (Homo sapiens, UniProt P08246); test: Inhibition of human neutrophil elastase using MeOSuc-AAPV-MCA as substrate by fluorescence based assay
T2 sequence (P08246 whole entry): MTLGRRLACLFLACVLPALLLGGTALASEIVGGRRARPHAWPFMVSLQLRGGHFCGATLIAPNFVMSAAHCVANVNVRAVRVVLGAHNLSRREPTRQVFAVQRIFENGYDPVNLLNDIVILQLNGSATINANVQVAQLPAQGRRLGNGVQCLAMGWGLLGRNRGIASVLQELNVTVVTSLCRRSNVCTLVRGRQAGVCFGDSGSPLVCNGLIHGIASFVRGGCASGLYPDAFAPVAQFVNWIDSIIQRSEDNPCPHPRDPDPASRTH

Myeloblastin = biological target: T3, Myeloblastin (Homo sapiens, UniProt P24158); test: Inhibition of purified human proteinase 3 using MeOSuc-AAPV-MCA as substrate by fluorescence based assay
T3 sequence (P24158 whole entry): T1 sequence (whole entry)

Cathepsin G = biological target: T4, Cathepsin G (Homo sapiens, UniProt P08311); test: Inhibition of human Cathepsin G using Suc-AAPF-MCA as substrate by fluorescence based assay
T4 sequence (P08311 whole entry): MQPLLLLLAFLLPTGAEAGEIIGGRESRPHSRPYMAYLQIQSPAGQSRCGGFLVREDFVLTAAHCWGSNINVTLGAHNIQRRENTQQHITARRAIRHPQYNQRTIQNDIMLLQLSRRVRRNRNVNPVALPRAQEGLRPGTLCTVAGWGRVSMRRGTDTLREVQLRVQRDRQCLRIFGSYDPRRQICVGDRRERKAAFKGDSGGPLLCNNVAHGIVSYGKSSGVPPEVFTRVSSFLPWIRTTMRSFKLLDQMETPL

Chymotrypsin = Chymotrypsin (Homo sapiens, UniProt Q99895+P17538+P40313+Q6GPI1); test: Inhibition of human chymotrypsin using Suc-AAPF-MCA as substrate by fluorescence based assay; assay type: protein assay
Trypsin = Trypsin (Homo sapiens, UniProt P07477+P07478+P35030); test: Inhibition of recombinant human trypsin using Boc-VPR-MCA as substrate by fluorescence based assay; assay type: protein assay
[2] = Stability in human serum at 400 uM measured after 24 hrs by RP-HPLC analysis; assay type: ADME, cell-free; details: read-out: Stability
How it was run: (§2)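 Peptides incubated in human serum at 37 °C and sampled over time. Values are mean ± SEM from three experiments.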

Prothrombin = Prothrombin (Homo sapiens, UniProt P00734); test: Inhibition of recombinant human alpha thrombin using Boc-VPR-MCA as substrate by fluorescence based assay
[3] = biological target: T1, Myeloblastin (Homo sapiens); test: Competitive inhibition of purified human proteinase 3 at 40 nM using MeOSuc-AAPV-MCA as substrate by fluorescence based assay; how it was run: as §1
Chymase = biological target: T5, Chymase (Homo sapiens, UniProt P23946); test: Inhibition of recombinant human chymase expressed in Pichia pastoris using NleTDY-pNA as substrate by fluorescence based assay
T5 sequence (P23946 whole entry): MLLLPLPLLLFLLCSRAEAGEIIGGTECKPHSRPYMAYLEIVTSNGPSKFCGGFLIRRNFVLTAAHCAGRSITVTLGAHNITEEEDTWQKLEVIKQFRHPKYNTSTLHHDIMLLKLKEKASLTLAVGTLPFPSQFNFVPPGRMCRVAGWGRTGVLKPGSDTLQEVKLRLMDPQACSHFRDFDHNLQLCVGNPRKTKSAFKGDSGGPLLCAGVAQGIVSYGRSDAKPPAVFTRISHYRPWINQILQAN

[4] = Stability in human serum at 400 uM measured after 2 hrs by RP-HPLC analysis; assay type: ADME, cell-free; how it was run: as §2
[5] = biological target: T6, Neutrophil elastase (Homo sapiens) (UniProt P08246); test: Inhibition of human neutrophil elastase at 2.5 to 40 nM using MeOSuc-AAPV-MCA as substrate by fluorescence based assay
T6 sequence (whole entry): T2 sequence (P08246 whole entry)

CCC1NC(=O)[C@H](Cc2ccc(O)cc2)NC(=O)[C@@H]2CSSC[C@H](NC(=O)[C@H]([C@@H](C)CC)NC(=O)[C@@H]3CCCN3C(=O)[C@@H]3CCCN3C(=O)[C@H](CC(=O)O)NC(=O)[C@H](CO)NC1=O)C(=O)N[C@@H](CC(N)=O)C(=O)N1CCC[C@H]1C(=O)N[C@@H](CC(N)=O)C(=O)NCC(=O)N[C@@H]([C@@H](C)O)C(=O)N2 (stereo partly drawn) (HELM PEPTIDE1{C.N.P.N.G.T.C.Y.[CCC(N[*:1])C(=O)[*:2]].S.D.P.P.I}$PEPTIDE1,PEPTIDE1,1:R3-7:R3|PEPTIDE1,PEPTIDE1,1:R1-14:R2$$$V2.0)
inhibition activity (active/inactive) [1]: Active

CCC1NC(=O)[C@H](Cc2ccc(O)cc2)NC(=O)[C@@H]2CSSC[C@H](NC(=O)[C@H]([C@@H](C)CC)NC(=O)[C@@H]3CCCN3C(=O)[C@@H]3CCCN3C(=O)[C@H](Cc3ccc(O)cc3)NC(=O)[C@H](CO)NC1=O)C(=O)N[C@@H](CC(N)=O)C(=O)N1CCC[C@H]1C(=O)N[C@@H](CC(N)=O)C(=O)NCC(=O)N[C@@H]([C@@H](C)O)C(=O)N2 (stereo partly drawn) (HELM PEPTIDE1{C.N.P.N.G.T.C.Y.[CCC(N[*:1])C(=O)[*:2]].S.Y.P.P.I}$PEPTIDE1,PEPTIDE1,1:R3-7:R3|PEPTIDE1,PEPTIDE1,1:R1-14:R2$$$V2.0)
Ki (Neutrophil elastase): 0.0032 µM | Ki (Myeloblastin): 0.007 µM | IC50 (Cathepsin G): > 10 µM | IC50 (Chymotrypsin): > 10 µM | IC50 (Trypsin): > 10 µM | remaining at 24 h, 400 µM [2]: 90 to 95% | IC50 (Prothrombin): > 10 µM | inhibition [3]: Active | IC50 (Chymase): > 10 µM

CC[C@H](C)[C@@H]1NC(=O)[C@@H]2CCCN2C(=O)[C@@H]2CCCN2C(=O)[C@H]([C@@H](C)CC)NC(=O)[C@H](CO)NC(=O)[C@H](CCCCN)NC(=O)[C@H]([C@@H](C)O)NC(=O)[C@@H](NC(=O)[C@H](CCCNC(=N)N)NC(=O)CN)CSSC[C@@H](C(=O)N[C@@H](Cc2ccccc2)C(=O)N2CCC[C@H]2C(=O)N[C@@H](CC(=O)O)C(=O)O)NC1=O
Stability [4]: Unstable

CCC1NC(=O)[C@H](Cc2ccc(O)cc2)NC(=O)[C@@H]2CSSC[C@H](NC(=O)[C@H]([C@@H](C)CC)NC(=O)[C@@H]3CCCN3C(=O)[C@@H]3CCCN3C(=O)[C@H](Cc3c[nH]c4ccccc34)NC(=O)[C@H](CO)NC1=O)C(=O)N[C@@H](CC(N)=O)C(=O)N1CCC[C@H]1C(=O)N[C@@H](CC(N)=O)C(=O)NCC(=O)N[C@@H]([C@@H](C)O)C(=O)N2 (stereo partly drawn) (HELM PEPTIDE1{C.N.P.N.G.T.C.Y.[CCC(N[*:1])C(=O)[*:2]].S.W.P.P.I}$PEPTIDE1,PEPTIDE1,1:R3-7:R3|PEPTIDE1,PEPTIDE1,1:R1-14:R2$$$V2.0)
inhibition [3]: Active

CCC1NC(=O)[C@H](Cc2ccc(O)cc2)NC(=O)[C@@H]2CSSC[C@H](NC(=O)[C@H]([C@@H](C)CC)NC(=O)[C@@H]3CCCN3C(=O)[C@@H]3CCCN3C(=O)[C@H](Cc3ccc(O)cc3)NC(=O)[C@H](CO)NC1=O)C(=O)N[C@@H](CC(N)=O)C(=O)N1CCC[C@H]1C(=O)N[C@@H](CC(N)=O)C(=O)NCC(=O)N[C@@H](CCCCNC(=O)OCc1ccccc1Cl)C(=O)N2 (stereo partly drawn) (cyclo(CNPNGK(ClZ)CY[ξAbu]SYPPI); disulfide 1-7)
inhibition [5]: Active

CCC1NC(=O)[C@H](CC(=O)O)NC(=O)[C@@H]2CSSC[C@H](NC(=O)[C@H]([C@@H](C)CC)NC(=O)[C@@H]3CCCN3C(=O)[C@@H]3CCCN3C(=O)[C@H](Cc3ccc(O)cc3)NC(=O)[C@H](CO)NC1=O)C(=O)N[C@@H](CC(N)=O)C(=O)N1CCC[C@H]1C(=O)N[C@@H](CC(N)=O)C(=O)NCC(=O)N[C@@H]([C@@H](C)O)C(=O)N2 (stereo partly drawn) (HELM PEPTIDE1{C.D.[CCC(N[*:1])C(=O)[*:2]].S.Y.P.P.I.C.N.P.N.G.T}$PEPTIDE1,PEPTIDE1,1:R3-9:R3|PEPTIDE1,PEPTIDE1,1:R1-14:R2$$$V2.0)
inhibition activity (active/inactive) [1]: Active

CCC1NC(=O)[C@H](Cc2ccc(O)cc2)NC(=O)[C@@H]2CSSC[C@H](NC(=O)[C@H]([C@@H](C)CC)NC(=O)[C@@H]3CCCN3C(=O)[C@@H]3CCCN3C(=O)[C@H](Cc3ccc(O)cc3)NC(=O)[C@H](CO)NC1=O)C(=O)N[C@@H](CC(N)=O)C(=O)N1CCC[C@H]1C(=O)N[C@@H](CC(N)=O)C(=O)NCC(=O)N[C@@H](Cc1ccc(-c3ccccc3)cc1)C(=O)N2 (stereo partly drawn) (HELM PEPTIDE1{[O=C([C@H](Cc1ccc(-c2ccccc2)cc1)N[*:1])[*:2]].C.Y.[CCC(N[*:1])C(=O)[*:2]].S.Y.P.P.I.C.N.P.N.G}$PEPTIDE1,PEPTIDE1,2:R3-10:R3|PEPTIDE1,PEPTIDE1,1:R1-14:R2$$$V2.0)
Ki (Neutrophil elastase): 0.024 µM | Ki (Myeloblastin): 0.017 µM | IC50 (Cathepsin G): > 10 µM | IC50 (Chymotrypsin): > 10 µM | IC50 (Trypsin): > 10 µM | remaining at 24 h, 400 µM [2]: 90 to 95% | IC50 (Prothrombin): > 10 µM | IC50 (Chymase): > 10 µM | inhibition [5]: Active

CCC1NC(=O)[C@H](CC(=O)O)NC(=O)[C@@H]2CSSC[C@H](NC(=O)[C@H]([C@@H](C)CC)NC(=O)[C@@H]3CCCN3C(=O)[C@@H]3CCCN3C(=O)[C@H](CC(=O)O)NC(=O)[C@H](CO)NC1=O)C(=O)N[C@@H](CC(N)=O)C(=O)N1CCC[C@H]1C(=O)N[C@@H](CC(N)=O)C(=O)NCC(=O)N[C@@H]([C@@H](C)O)C(=O)N2 (stereo partly drawn) (HELM PEPTIDE1{C.D.[CCC(N[*:1])C(=O)[*:2]].S.D.P.P.I.C.N.P.N.G.T}$PEPTIDE1,PEPTIDE1,1:R3-9:R3|PEPTIDE1,PEPTIDE1,1:R1-14:R2$$$V2.0)
inhibition activity (active/inactive) [1]: Active

CCCC1NC(=O)[C@H](Cc2ccc(O)cc2)NC(=O)[C@@H]2CSSC[C@H](NC(=O)[C@H]([C@@H](C)CC)NC(=O)[C@@H]3CCCN3C(=O)[C@@H]3CCCN3C(=O)[C@H](Cc3ccc(O)cc3)NC(=O)[C@H](CO)NC1=O)C(=O)N[C@@H](CC(N)=O)C(=O)N1CCC[C@H]1C(=O)N[C@@H](CC(N)=O)C(=O)NCC(=O)N[C@@H](Cc1ccc(-c3ccccc3)cc1)C(=O)N2 (stereo partly drawn) (HELM PEPTIDE1{[O=C([C@H](Cc1ccc(-c2ccccc2)cc1)N[*:1])[*:2]].C.Y.[CCCC(N[*:1])C(=O)[*:2]].S.Y.P.P.I.C.N.P.N.G}$PEPTIDE1,PEPTIDE1,2:R3-10:R3|PEPTIDE1,PEPTIDE1,1:R1-14:R2$$$V2.0)
Ki (Neutrophil elastase): 0.016 µM | Ki (Myeloblastin): 0.0061 µM | IC50 (Cathepsin G): > 5 µM | Ki (Chymotrypsin): 0.463 µM | IC50 (Trypsin): > 10 µM | remaining at 24 h, 400 µM [2]: 90 to 95% | IC50 (Prothrombin): > 10 µM | IC50 (Chymase): > 10 µM

CCC1NC(=O)[C@H](Cc2ccc(O)cc2)NC(=O)[C@@H]2CSSC[C@H](NC(=O)[C@H]([C@@H](C)CC)NC(=O)[C@@H]3CCCN3C(=O)[C@@H]3CCCN3C(=O)[C@H](CCC(=O)O)NC(=O)[C@H](CO)NC1=O)C(=O)N[C@@H](CC(N)=O)C(=O)N1CCC[C@H]1C(=O)N[C@@H](CC(N)=O)C(=O)NCC(=O)N[C@@H]([C@@H](C)O)C(=O)N2 (stereo partly drawn) (HELM PEPTIDE1{C.N.P.N.G.T.C.Y.[CCC(N[*:1])C(=O)[*:2]].S.E.P.P.I}$PEPTIDE1,PEPTIDE1,1:R3-7:R3|PEPTIDE1,PEPTIDE1,1:R1-14:R2$$$V2.0)
inhibition activity (active/inactive) [1]: Active
